Reference: ChEMBL document CHEMBL3244411, “A new warfarin metabolite: structure and function” (J Med Chem, 1978)

What was measured:
Type in all cases: ADME
[1] = Activity at cytochrome P450 in PCN-induced rat liver microsomes treated with (R)-warfarin at 0.15 mmol measured under basic conditions by LC-UV analysis in presence of cumene hydroperoxide
Summary of the method: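 PCN-induced rat liver microsomes (PCN 100 mg/kg/day ip in corn oil for 3 days; killed 24 h after last dose): 200 mL of microsomes at 2.0 mg protein/mL in TES-MgCl2 buffer pH 7.4, with (R)-warfarin sodium 1.5 × 10^-4 mol. Shaken 5 min at 37 °C, then started with cumene hydroperoxide 1.6 × 10^-4 mol, re-added at 10 min, stopped at 30 min on ice. Product collected by preparative C18 LC.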

[2] = Activity at cytochrome P450 in phenobarbital-induced rat liver microsomes treated with (S)-warfarin at 3 umol measured under basic conditions by LC-UV analysis in presence of NADPH
Summary of the method: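 Phenobarbital induction: 100 mg/kg/day ip in saline for 3 days, microsomes isolated 24 h after the last dose. Incubation in 4.0 mL 0.01 M TES-0.002 M MgCl2, pH 7.4, with warfarin sodium 1.0 mg (3.0 × 10^-6 mol), NADP 1.25 μmol, glucose 6-phosphate 62.1 μmol and 8.0 mg microsomal protein. Preincubated 1.0 min at 37 °C, started with G6P dehydrogenase 5.0 units, stopped after 10 min by filtration. Metabolites quantified by LC against external standards.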

[3] = Activity at cytochrome P450 in rat liver microsomes treated with (S)-warfarin at 3 umol measured under basic conditions by LC-UV analysis in presence of NADPH
Summary of the method: (§1)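 Male Wistar rat hepatic microsomes, 8.0 mg protein in 4.0 mL 0.01 M TES-0.002 M MgCl2, pH 7.4. Enantiopure warfarin sodium 1.0 mg (3.0 × 10^-6 mol) with an NADPH-generating system (NADP 1.25 μmol, glucose 6-phosphate 62.1 μmol). Preincubated 1.0 min at 37 °C, started with G6P dehydrogenase 5.0 units, stopped after 10 min by filtration. Metabolites separated and quantified by LC against external standards.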

[4] = Activity at cytochrome P450 in rat liver microsomes treated with (R)-warfarin measured after 10 mins by LC-UV analysis; summary of the method: as §1
[5] = Activity at cytochrome P450 in rat liver microsomes treated with (S)-warfarin measured for 10 mins by LC-UV analysis; summary of the method: as §1
[6] = Activity at cytochrome P450 in rat liver microsomes treated with (R)-warfarin measured for 10 mins by LC-UV analysis; summary of the method: as §1
[7] = Activity at cytochrome P450 in rat liver microsomes treated with (S)-warfarin measured after 10 mins by LC-UV analysis; summary of the method: as §1

| Drug metabolism [1] | Drug metabolism [2] | Drug metabolism [3] | Drug metabolism [4] | Drug metabolism [5] | Drug metabolism [6] | Drug metabolism [7] | Compound |
| --- | --- | --- | --- | --- | --- | --- | --- |
| metabolite_detected | metabolite_detected | metabolite_detected |  |  |  |  | CC(=O)/C=C(\c1ccccc1)c1c(O)oc2ccccc2c1=O |
|  |  |  | metabolite_detected | metabolite_detected | metabolite_detected | metabolite_detected | CC(=O)CC(c1ccc(O)cc1)c1c(O)oc2ccccc2c1=O (configuration not stated) |
